What is called IC50 is the midpoint of a concentration-inhibition curve.

Some results are limits rather than exact numbers.

The results in this text go back to ChEMBL document CHEMBL1949539, “Synthesis and antikinetoplastid activity of a series of N,N'-substituted diamines” (Bioorg Med Chem Lett, 2012).

Series [1] concerns Vero. In words: Cytotoxicity against african green monkey Vero cells at 4.76 ug/ml after 48 hrs by neutral red assay. The format is cell-based. Particulars: chlorocebus sabaeus.
For a further series, the system named is Trypanosoma brucei. In words: Antitrypanosomal activity against Trypanosoma brucei MITat 427 clone 221a trypomastigotes after 3 days by alamar blue assay. The format is functional, organism-based. The following applies: 72 h.
The next series concerns Trypanosoma cruzi. In words: Antitrypanosomal activity against Trypanosoma cruzi clone CL-Brener epimastigotes after 14 days by alamar blue assay. In kind it is functional, organism-based. The following applies: 336 h. For orientation: Alamar Blue is a resazurin reagent that responds to reducing activity.
The subject of another series is Leishmania donovani. In words: Antileishmanial activity against Leishmania donovani S1 promastigotes after 72 hrs by alamar blue assay. The format is functional, organism-based. The following applies: S1, 72 h.
The test system of series [2] is Vero. In words: Cytotoxicity against african green monkey Vero cells after 48 hrs by neutral red assay. The format is cell-based. The following applies: chlorocebus sabaeus.
The nature of series [3]: Selectivity ratio of IC50 for african green monkey Vero cells to IC50 for Trypanosoma brucei MITat 427 clone 221a trypomastigotes. The format is ADME, cell-based. The following applies: read-out: Ratio IC50. In short, it runs like this:
(§1)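 Selectivity index was calculated as the IC50 in Vero cells divided by the IC50 in the parasite.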

Series [4] in a line: Selectivity ratio of IC50 for african green monkey Vero cells to IC50 for Leishmania donovani S1 promastigotes. In kind it is ADME, cell-based. The following applies: Vero cells versus Leishmania donovani S1 promastigotes, read-out: Ratio IC50. A digest of the protocol:
as §1

Series [5] can be described thus: Selectivity ratio of IC50 for african green monkey Vero cells to IC50 for Trypanosoma cruzi clone CL-Brener epimastigotes. The format is ADME, cell-based. The following applies: read-out: Ratio IC50. In short, it runs like this: as §1

As to `COc1ccc(CNCCCNCc2ccc(OC)c(O)c2)cc1O`, the Activity result in the series with Vero [1] is recorded as “Non-toxic”. Further, the IC50 with Trypanosoma brucei is above 10 µM; with Trypanosoma cruzi it was above 10 µM; in the series with Leishmania donovani it was above 100 µM.

Take `CC1CS(=O)(=O)CCN1/N=C/c1ccc([N+](=O)[O-])o1` (centres undefined) [NIFURTIMOX]: the figures for the IC50 in the series on Trypanosoma brucei and in the series on Trypanosoma cruzi were 1.7 µM and 2.1 µM, respectively.

For the compound `COc1ccc(CNCCCCCCNCc2ccc(OC)cc2)cc1`, the IC50 is 8.32 µM in the series with Vero [2], 0.22 µM with Trypanosoma brucei, above 10 µM in the series on Trypanosoma cruzi and 6.73 µM in the series on Leishmania donovani. The selectivity ratio turned out to be 60 in series [3] and 2 in series [4].

As to `COc1cc(CNCCCCCCCCNCc2ccc(OCc3ccccc3)c(OC)c2)ccc1OCc1ccccc1`, the IC50 in the series on Vero [2] was 2.7 µM; in the series on Trypanosoma brucei it was 0.19 µM; in the series on Trypanosoma cruzi, 0.82 µM; in the series on Leishmania donovani it was 0.22 µM. For the same compound, the selectivity ratio came to 6 in series [5], 24 in series [3] and 21 in series [4].

Turning to `COc1cc(CNCCCCCCNCc2ccc(OCc3ccccc3)c(OC)c2)ccc1OCc1ccccc1`, the Activity result with Vero [1] is recorded as “Non-toxic”. Besides, the selectivity ratio in series [5] was above 11; in series [3], above 44; in series [4] it was above 40. Besides, the figures for the IC50 with Trypanosoma brucei, in the series on Trypanosoma cruzi and with Leishmania donovani were 0.19 µM, 0.74 µM and 0.21 µM, respectively.

Take `COc1ccc(CNCCCCCCNCc2ccc(OC)c(O)c2)cc1O`: the Activity entry in the series with Vero [1] is recorded as “Non-toxic”. In addition, the selectivity ratio in series [4] was above 0.3. The IC50 with Trypanosoma brucei is above 10 µM; in the series on Trypanosoma cruzi, above 10 µM; in the series on Leishmania donovani, 43.8 µM.

As for `COc1ccc(CNCCCCNCc2ccc(OC)c(O)c2)cc1O`, the Activity entry in the series on Vero [1] is “Non-toxic”. For the same compound, the IC50 is above 10 µM in the series on Trypanosoma brucei, above 10 µM with Trypanosoma cruzi and above 100 µM in the series on Leishmania donovani.

As to `COc1ccc(CNCCCNCc2ccc(OC)cc2)cc1`, the Activity entry in the series on Vero [1] was “Non-toxic”. Also, the selectivity ratio in series [3] is above 7; in series [4], above 12. Further, the IC50 with Trypanosoma brucei is 2.04 µM; in the series with Trypanosoma cruzi, above 10 µM; in the series on Leishmania donovani it was 1.24 µM.

In the case of `COc1ccc(CNCCCCNCc2ccc(OC)cc2)cc1`, in the series with Vero [1], the Activity result is on record as “Non-toxic”. Also, the selectivity ratio in series [3] was above 5; in series [4], above 2. In addition, the IC50 in the series on Trypanosoma brucei was 3.2 µM; with Trypanosoma cruzi, above 10 µM; in the series with Leishmania donovani it was 8.52 µM.

Take `COc1ccc(CNCCCCCCCCCCNCc2ccc(OC)c(O)c2)cc1O`: the Activity entry with Vero [1] is given as “Non-toxic”. In addition, the selectivity ratio in series [3] was above 11; in series [4], above 2. Further, the IC50 in the series on Trypanosoma brucei was 0.96 µM; in the series on Trypanosoma cruzi, above 10 µM; in the series on Leishmania donovani, 4.5 µM.

For `COc1ccc(CNCCCCCCCCNCc2ccc(OC)c(O)c2)cc1O`, the Activity result in the series on Vero [1] was “Non-toxic”. Moreover, the selectivity ratio was above 2 in series [3] and above 0.3 in series [4]. Further, the values for the IC50 with Trypanosoma brucei, in the series on Trypanosoma cruzi and in the series with Leishmania donovani were 5.5 µM, above 10 µM and 44.4 µM, respectively.

In the series with Leishmania donovani, `C[C@@H]1[C@H](O)[C@@H](C)/C=C/C=C/C=C/C=C/C=C/C=C/C=C/[C@H](O[C@@H]2O[C@H](C)[C@@H](O)[C@H](N)[C@@H]2O)C[C@@H]2O[C@](O)(C[C@@H](O)C[C@@H](O)[C@H](O)CC[C@@H](O)C[C@@H](O)CC(=O)O[C@H]1C)C[C@H](O)[C@H]2C(=O)O` [AMPHOTERICIN B] showed an IC50 of 0.32 µM.

Turning to `COc1ccc(CNCCCCCCCCNCc2ccc(OC)cc2)cc1`, the Activity entry in the series on Vero [1] is reported as “Non-toxic”. The figures for the selectivity ratio in series [3] and in series [4] were above 2 and above 5, respectively. For the same compound, the figures for the IC50 with Trypanosoma brucei, in the series on Trypanosoma cruzi and with Leishmania donovani were 5.5 µM, above 10 µM and 1.56 µM, respectively.

Consider `c1ccc(CNCCCNCc2ccccc2)cc1`, for which the Activity result in the series with Vero [1] is listed as “Non-toxic”. Further, the figures for the selectivity ratio in series [3] and in series [4] were above 3 and above 27, respectively. Moreover, the IC50 was 6.45 µM with Trypanosoma brucei, above 10 µM with Trypanosoma cruzi and 11 µM in the series with Leishmania donovani.

As for `COc1cc(CNCCCCNCc2ccc(OCc3ccccc3)c(OC)c2)ccc1OCc1ccccc1`, the IC50 in the series with Vero [2] was 2.7 µM; in the series on Trypanosoma brucei, 0.17 µM; in the series with Trypanosoma cruzi, 0.73 µM; in the series on Leishmania donovani it was 0.24 µM. For the same compound, the selectivity ratio in series [5] amounted to 12; in series [3], 52; in series [4], 37.

Consider `COc1ccc(CNCCCCCCCCCCNCc2ccc(OC)cc2)cc1`, for which the Activity result in the series with Vero [1] is “Non-toxic”. Moreover, the selectivity ratio is above 5 in series [5] and above 8 in series [4]. Also, the IC50 was above 10 µM in the series on Trypanosoma brucei, 2.3 µM in the series with Trypanosoma cruzi and 1.45 µM in the series on Leishmania donovani.

As to `COc1cc(CNCCCCCCCCCCNCc2ccc(OCc3ccccc3)c(OC)c2)ccc1OCc1ccccc1`, the Activity result with Vero [1] was “Non-toxic”. The selectivity ratio is above 10 in series [5], above 67 in series [3] and above 6 in series [4]. Further, the IC50 with Trypanosoma brucei was found to be 0.11 µM; with Trypanosoma cruzi, 0.8 µM; in the series with Leishmania donovani, 1.2 µM.

Turning to `COc1cc(CNCCCNCc2ccc(OCc3ccccc3)c(OC)c2)ccc1OCc1ccccc1`, the IC50 with Vero [2] was found to be 6.65 µM; in the series with Trypanosoma brucei, 0.19 µM; in the series on Trypanosoma cruzi, 0.81 µM; with Leishmania donovani it was 0.23 µM. For the same compound, the selectivity ratio in series [5] was 8; in series [3], 35; in series [4], 29.
